Assay results: ChEMBL document CHEMBL1240314, “Small-molecule inhibitor of p53 binding to mitochondria protects mice from gamma radiation” (2006)
The source made the active and inactive calls.

What was measured:
[1] = biological target: Cellular tumor antigen p53 (Homo sapiens) (UniProt P04637); test: Effect on UV-induced activation of p53 in human ConA cells assessed as beta-galactosidase activity by X-gal staining; type: cell-based
Summary of the method: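 ConA cells carrying a lacZ reporter under a p53-responsive promoter; UV 35 J m–2; β-galactosidase visualized by X-gal staining 24 h after treatment.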

MCF7 = test: Induction of Bax gene expression in UV-induced human MCF7 cells; type: functional, cell-based
Summary of the method: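 Northern blot: 10 mg RNA (so in the source) isolated 18 h after UV (8.5 J m–2) or doxorubicin (125 mg ml–1 as printed) from MCF7 or U2OS cells and p53-knockdown (lentiviral shRNA) counterparts; hybridized with 32P-labeled full-length cDNA probes for Bax, Noxa, Puma; 18S rRNA loading control.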

[2] = biological target: Cellular tumor antigen p53 (Homo sapiens) (UniProt P04637); test: Inhibition of p53-mediated transactivation of promoter cyclin G in human H1299 cells at 10 uM after 48 hrs by luciferase reporter assay; type: cell-based

Sequence of Cellular tumor antigen p53 (Homo sapiens) (P04637 whole entry, looked up): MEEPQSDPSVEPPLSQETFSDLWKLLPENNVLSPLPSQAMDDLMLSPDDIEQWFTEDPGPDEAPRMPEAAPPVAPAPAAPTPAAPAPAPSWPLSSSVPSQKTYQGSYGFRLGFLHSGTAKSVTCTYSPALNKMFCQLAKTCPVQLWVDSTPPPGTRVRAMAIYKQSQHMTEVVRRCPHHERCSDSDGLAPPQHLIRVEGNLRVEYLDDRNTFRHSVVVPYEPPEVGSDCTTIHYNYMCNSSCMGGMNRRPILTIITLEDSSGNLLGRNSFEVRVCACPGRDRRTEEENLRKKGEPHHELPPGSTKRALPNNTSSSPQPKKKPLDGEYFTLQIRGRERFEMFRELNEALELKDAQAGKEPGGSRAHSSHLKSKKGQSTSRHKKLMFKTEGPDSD

NS(=O)(=O)C#Cc1ccccc1
inactive: Activity [1] | Activity (MCF7) | inhibition [2]
